Assay outcomes as filed in PubChem.
Rows were chosen to be rich in hits. Some 4.1% of all compounds tested hit in one or more screens of this group.
KCNK9 inh – human KCNK9 channel inhibition. actives 1.2% (n = 310,000). B-score at 10 µM. Q9NPC2. HEK293 KCNK9, FluxOR thallium flux fluorescence; stronger effect = lower value;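 active means ratio B-score over 3 SD below the library mean, with starting fluorescence within 5 SD of its mean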;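 further: negative B-score means less thallium flux so channel inhibition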
Target sequence (Q9NPC2 whole entry, looked up): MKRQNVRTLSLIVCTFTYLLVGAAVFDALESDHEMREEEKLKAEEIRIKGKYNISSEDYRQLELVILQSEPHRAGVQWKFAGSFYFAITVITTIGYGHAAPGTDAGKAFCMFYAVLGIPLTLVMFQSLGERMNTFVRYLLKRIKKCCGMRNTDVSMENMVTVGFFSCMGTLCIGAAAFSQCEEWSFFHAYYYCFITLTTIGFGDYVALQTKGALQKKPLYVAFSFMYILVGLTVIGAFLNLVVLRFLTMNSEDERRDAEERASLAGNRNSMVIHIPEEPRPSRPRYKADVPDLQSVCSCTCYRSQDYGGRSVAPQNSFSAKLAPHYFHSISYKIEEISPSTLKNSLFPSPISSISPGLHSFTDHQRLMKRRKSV
KCNQ1 pot – potentiators or activators of human KCNQ1 potassium channel. actives 0.35% (n = 310,000). P51787. CHO-K1 KCNQ1, thallium flux FluxOR fluorescence; stronger effect = higher value. AID 2648. B-score at 10 µM;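 active means fluorescence ratio B-score, a plate-corrected score, at least three library SD, with initial intensity B-score within 5 SD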
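Medium – assay buffer, equal DMSO in all wells · Material – CHO-K1 cell line with stable KCNQ1 potassium channel expression · Signal – kinetic FluxOR thallium fluorescence, 10-s 1-Hz baseline, 110-s post-stimulus read · Compound – single concentration per compound, DMSO matched to controls · Schedule – 37 °C overnight plating, 90-min dark dye load, 20-min compound pretreatment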
KCNK3 block – human KCNK3 channel inhibition, primary screen. O14649. CHO-KCNK3 thallium flux, FluxOR fluorescence; stronger effect = lower value. B-score at 10 µM. actives 0.84% (n = 340,000). AID 602410;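 active means B-score under library mean minus 4 SD, starting fluorescence ratio at most library mean plus 5 SD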;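 further: more negative B-score means stronger inhibition of thallium flux through KCNK3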
hERG rescue – hERG (human) protection from proarrhythmic block | Q12809 | CHO-hERG, FluxOR thallium flux, dofetilide IC70 present | activation (rescue from dofetilide block), less the hit threshold, % at 10 µM | actives 0.51% (n = 310,000);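 active means activation above the mean of controls blocked by dofetilide plus 5 SD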;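 further: thallium influx through hERG after potassium depolarization seen as dye fluorescence rise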
Cl transport mod – modulators of human KCC2 chloride dependent transport | Q9H2X9 | KCC2 cells, thallium flux FluoZin-2 fluorescence | B-score of Tl+ flux slope (higher = more flux/activation; lower = inhibition) at 10 µM | actives 2.2% (n = 190,000);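 active means thallium flux slope and its plate-corrected score both differing from the plate sample mean at a set confidence after two filtering rounds, in either direction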;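 further: slope of fluorescence scaled to starting intensity during 10 to 20 s after thallium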
KCNQ1 block – inhibitors of human KCNQ1 potassium channel; CHO-K1 KCNQ1, FluxOR thallium flux fluorescence; stronger effect = higher value; B-score at 10 µM; P51787; actives 1.3% (n = 310,000);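 active means compounds whose thallium flux B-score, printed positive for inhibition, exceeds three library SD while starting fluorescence stays within three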;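 further: channel opened by potassium depolarization with thallium stimulus after 20 min compound exposure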
KCNK3 confirm – human KCNK3 channel inhibition, confirmation assay. actives 99% (n = 2,400). shares compounds with KCNK3 block. ratio percent of control, % at 10 µM. CHO-KCNK3 thallium flux, FluxOR fluorescence; 0% buffer, 100% carvedilol maximal block;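 active means ratio percent of control, averaged over triplicates, above buffer control mean plus 5 SD, cut at about 64% in these data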;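 further: ratio is the fluorescence rise from min to max over baseline after thallium stimulus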
KCNK3 uninduced – activity in cells without induced KCNK3 expression | AID 651747 | non-induced KCNK3 parental cells, FluxOR thallium flux; stronger effect = lower value | thallium flux ratio (lower = more inhibition) at 10 µM | actives 40% (n = 2,400) | shares compounds with KCNK3 block;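 active means thallium flux ratio, averaged over three wells, more than 5 SD below the buffer control mean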;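 further: host cells are CHO cells without KCNK3 induction; ratio is peak minus trough fluorescence over baseline then normalized to buffer controls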
* marks the source's active call; other numbers are inactive results; i = inactive; . = no result shown.

SMILES	KCNK9 inh	KCNQ1 pot	KCNK3 block	hERG rescue	Cl transport mod	KCNQ1 block	KCNK3 confirm	KCNK3 uninduced
CN(Cc1cn(C)nc1-c1ccc(Oc2ccccc2)cc1)Cc1cnc2ccccn12	-7*	i	-9.4*	-36	0.34	7*	131*	0.13*
CCN(CC)S(=O)(=O)c1cccc(NC(=O)c2ccc(C#N)cc2)c1	i	i	i	-11	0.69	i	.	.
OC1CCN(c2c3c(nc4cc(-c5cccc(F)c5)nn24)CCCC3)CC1	i	i	-8.9*	-4	-2.2	i	122*	i
O=C(CCS(=O)(=O)c1ccc2c(c1)NC(=O)CO2)NCCc1ccccc1	i	i	i	-1	.	i	.	.
COc1cc2c(c(OC)c1OC)-c1c(cc3c(c1OC)OCO3)[C@@H](OC(C)=O)[C@H](C)[C@H](C)C2	i	i	i	-7	-1.2	i	.	.
CC(C)CC(c1nnnn1CC1CCCO1)N1CCN(c2nc3ccccc3s2)CC1 (stereo not drawn)	i	i	i	-7	-1.6	i	.	.
Cc1cc(C)n(-c2nc3ccccc3c(=O)n2OCc2ccc(F)cc2)n1	i	i	i	-10	-0.83	i	.	.
Cc1cccc(NC(=O)NC2CCCc3ccccc32)c1 (stereo not drawn)	i	i	-9.4*	-18	.	i	121*	0.14*
CCOC(=O)C1CCN(C(=O)CCc2c(C)nc3ncnn3c2C)CC1	i	i	i	-14	.	i	.	.
O=C1NC(Cc2ccccc2)C(=O)N1Cc1cc([N+](=O)[O-])cc2c1OCOC2 (stereo not drawn)	i	i	i	-17	-0.42	i	.	.
COc1ccc(Br)cc1CN(C)CC(=O)NCCc1ccccc1	i	i	-10*	-11	-0.47	i	102*	i
COc1ccccc1/C=N/NC(=O)CSc1ccc2ccccc2n1	i	i	-11*	-7	.	i	114*	i
O=c1c(-c2c(O)cc(O)c3c2O[C@H](c2ccc(O)cc2)CC3)c(-c2ccc(O)cc2)oc2cc(O)cc(O)c12	.	.	i	.	.	.	.	.
CCOC(=O)c1cc(-c2ccco2)nc2c1c(C)nn2-c1ccccc1	i	i	-9.4*	-6	0.9	i	93*	i
Cc1cc2oc(=O)cc(CN(C)Cc3ccccc3Cl)c2cc1C	i	i	-10*	-9	.	6*	57*	i
Cc1ccc(S(=O)(=O)NN2C(=O)/C(=C/c3ccc(F)cc3)SC2=S)cc1	i	i	i	-2	.	i	.	.
CCN(CC(=O)Nc1cccc(C#N)c1)CC(=O)Nc1cccc(OC)c1	i	i	-9.7*	-17	-0.75	i	90*	i
CCCCCCCOC(=O)c1ccc(OC(=O)c2cccnc2)cc1	i	i	-9.4*	-8	.	i	136*	0.14*
O=C(Nc1cccc(NC(=O)c2ccccc2Cl)c1)c1ccco1	i	i	-8.7*	-10	.	i	98*	i
COc1cc(CN(C)Cc2cc(=O)oc3cc(C)c(Cl)cc23)ccc1OC(F)F	i	i	-10*	-8	.	i	106*	i
CCOc1ccccc1NC(=O)C(OC(=O)c1ccccc1NS(=O)(=O)c1cccs1)c1ccccc1 (stereo not drawn)	i	i	i	-4	0.16	i	.	.
CC(=O)c1ccc(S(=O)(=O)NCC2(N3CCOCC3)CCCCC2)cc1	.	.	i	.	.	.	.	.
Cc1cccc(-n2c(SCC(=O)Nc3nnc(C)s3)nnc2-c2ccoc2C)c1	i	i	-14*	-3	-1.3	i	66*	0.16*
COc1cc(Br)cc2cc(C(=O)N3CCCCC3C)c(=O)oc12 (stereo not drawn)	i	i	i	-13	0.035	i	.	.
CCCS(=O)(=O)c1c(S(=O)(=O)CCC)c2c(N)cccn2c1C(=O)c1ccc(F)cc1	i	i	i	-8	-0.6	i	.	.
SMILES	KCNK9 inh	KCNQ1 pot	KCNK3 block	hERG rescue	Cl transport mod	KCNQ1 block	KCNK3 confirm	KCNK3 uninduced
CCOc1[nH]n(-c2ccc(Cl)cc2)c(=O)c1C=NCC(=O)OC	i	i	i	-3	0.65	i	.	.
COc1ccc(-c2[nH]c3ccccc3c2SCCNC(=O)c2ccccc2)cc1	i	i	-9.6*	-15	-0.13	i	117*	0.14*
COc1nc(N)nc(NC(=O)c2cccs2)c1N=O	i	i	i	-5	.	i	.	.
Cc1cc2c(Nc3ccc(C(=O)O)cc3)ncnc2s1	i	i	-10*	-4	.	i	62*	i
COc1ccc(OC)c(NC(=O)CN2C(=O)COc3ccc(S(=O)(=O)N4CCCC4)cc32)c1	i	i	-10*	-6	.	i	96*	i
COc1ccc(C(C)=O)cc1COc1ccc(F)cc1	i	i	-9.2*	-15	0.068	i	115*	i
COc1cccc(C(=O)NCCSCc2ccccc2Cl)c1	i	i	-9.8*	-16	.	i	99*	i
O=C(Oc1ccc2c(c1)O/C(=C\c1ccncc1)C2=O)c1cccs1	i	i	i	-9	0.11	i	.	.
Cc1ccc(C2=NS(=O)(=O)N(C)C(C(=O)Nc3ccc4c(c3)OCO4)=C2)cc1	-6.7*	i	-10*	-10	.	i	122*	0.14*
CCOc1ccc(/C=N/NC(=O)Cc2csc(Nc3cccc(C(F)(F)F)c3)n2)cc1	i	i	-11*	-4	0.3	i	106*	i
CCN(CC)S(=O)(=O)N1CCN(S(=O)(=O)N2CCOCC2)CC1	i	i	i	-10	0.32	i	.	.
Cc1cccc(N2CCN(C(=O)Cn3cnc4c3c(=O)n(C)c(=O)n4C)CC2)c1C	i	i	i	-2	0.68	i	.	.
COc1ccc(C(=O)C2CCCN(S(=O)(=O)C(C)C)C2)c(C)c1 (stereo not drawn)	i	i	i	-18	-0.017	i	.	.
O=C(CNC1=NCCC1)c1ccc2c(c1)OCCO2	i	i	i	0	.	i	.	.
Clc1cccc(-c2nc(NCCCN3CCOCC3)c3ccccc3n2)c1	i	i	-9.4*	-23	-0.019	i	91*	0.15*
